Data from ChEMBL document CHEMBL1828575, “Design, synthesis and antiproliferative activities of biarylolefins based on polyhydroxylated and carbohydrate scaffolds” (Eur J Med Chem, 2011).

Tests used:
[1] = tested on: HL-60; test: Cytotoxicity against human HL60 cells at 10^-6 M after 72 hrs by MTS assay; type: functional; conditions: HL-60, 72 h, read-out: GI
How it was run: (§1)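 Cells grown in RPMI with 10% fetal calf serum, penicillin, streptomycin and fungizone under 5% CO₂. Plated in 96-well plates and dosed 24 h later with compound in DMSO (1% final DMSO; controls got DMSO alone). After 72 h, MTS was added for 3 h at 37 °C and A490 read. Inhibition = (1 − OD treated/OD control) × 100, in triplicate.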

[2] = Cytotoxicity against human HL60R cells at 10^-5 M after 72 hrs by MTS assay; type: functional, HL-60; conditions: read-out: GI; how it was run: as §1
[3] = tested on: A549; test: Cytotoxicity against human A549 cells at 10^-5 M after 72 hrs by MTS assay; type: functional; conditions: A549, 72 h, read-out: GI; how it was run: as §1
[4] = tested on: HCT-15; test: Cytotoxicity against human HCT15 cells at 10^-5 M after 72 hrs by MTS assay; type: functional; conditions: HCT-15, 72 h, read-out: GI; how it was run: as §1
[5] = Cytotoxicity against human MDA231 cells at 10^-5 M after 72 hrs by MTS assay; type: functional; conditions: MDA-MB-231, 72 h, read-out: GI
How it was run: (§2)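 Preliminary screen at 10^-5 and 10^-6 M. Cells were grown in RPMI with 10% fetal calf serum plus penicillin, streptomycin and fungizone under 5% CO₂, plated in 96-well plates, and dosed 24 h later from DMSO stocks (1% DMSO final, same in controls). After 72 h, MTS was added for 3 h at 37 °C and absorbance read at 490 nm. Inhibition was calculated as (1 − OD treated/OD control) × 100, in triplicate.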

[6] = tested on: SF-268; test: Cytotoxicity against human SF268 cells at 10^-5 M after 72 hrs by MTS assay; type: functional; conditions: SF-268, 72 h, read-out: GI; how it was run: as §2
[7] = tested on: SK-MEL-28; test: Cytotoxicity against human SK-MEL-28 cells assessed as cellular growth at 10 uM after 48 hrs by SRB assay; type: functional
[8] = Cytotoxicity against human MDA231 cells at 10^-6 M after 72 hrs by MTS assay; type: functional; conditions: MDA-MB-231, 72 h, read-out: GI; how it was run: as §2
[9] = tested on: HT-29; test: Cytotoxicity against human HT-29 cells at 10^-5 M after 72 hrs by MTS assay; type: functional; conditions: HT-29, 72 h, read-out: GI; how it was run: as §1
[10] = tested on: RXF 393; test: Cytotoxicity against human RXF393 cells assessed as cellular growth at 10 uM after 48 hrs by SRB assay; type: functional
[11] = tested on: SK-OV-3; test: Cytotoxicity against human SKOV3 cells at 10^-6 M after 72 hrs by MTS assay; type: functional; conditions: SK-OV-3, 72 h, read-out: GI; how it was run: as §2
[12] = tested on: OVCAR-8; test: Cytotoxicity against human OVCAR8 cells at 10^-6 M after 72 hrs by MTS assay; type: functional; conditions: OVCAR-8, 72 h, read-out: GI; how it was run: as §2
[13] = tested on: K562; test: Cytotoxicity against human K562 cells at 10^-6 M after 72 hrs by MTS assay; type: functional; conditions: K562, 72 h, read-out: GI; how it was run: as §1
[14] = tested on: MCF7; test: Cytotoxicity against human MCF7 cells at 10^-6 M after 72 hrs by MTS assay; type: functional; conditions: MCF7, 72 h, read-out: GI
[15] = tested on: K562; test: Cytotoxicity against human K562 cells at 10^-5 M after 72 hrs by MTS assay; type: functional; conditions: K562, 72 h, read-out: GI; how it was run: as §1
[16] = tested on: HCT-15; test: Cytotoxicity against human HCT15 cells at 10^-6 M after 72 hrs by MTS assay; type: functional; conditions: HCT-15, 72 h, read-out: GI; how it was run: as §1
[17] = tested on: MIA PaCa-2; test: Cytotoxicity against human MIAPaCa2 cells at 10^-5 M after 72 hrs by MTS assay; type: functional; conditions: MIA PaCa-2, 72 h, read-out: GI
[18] = tested on: SW-620; test: Cytotoxicity against human SW620 cells assessed as cellular growth at 10 uM after 48 hrs by SRB assay; type: functional
[19] = tested on: HCC 2998; test: Cytotoxicity against human HCC2998 cells assessed as cellular growth at 10 uM after 48 hrs by SRB assay; type: functional
How it was run: (§3)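 NCI60 single-dose screen of cells in RPMI 1640 with 5% FBS and 2 mM L-glutamine, preincubated 24 h at 37 °C, 5% CO₂. Cells were then exposed 48 h to compound added from DMSO stock. TCA-fixed, stained with 0.4% SRB in 1% acetic acid, dye solubilised in 10 mM Tris base and read at 515 nm. Growth is given as percent of untreated control.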

[20] = tested on: HL-60; test: Cytotoxicity against human HL60 cells at 10^-5 M after 72 hrs by MTS assay; type: functional; conditions: HL-60, 72 h, read-out: GI; how it was run: as §1
[21] = Cytotoxicity against human HL60R cells at 10^-6 M after 72 hrs by MTS assay; type: functional; conditions: read-out: GI; how it was run: as §1
[22] = tested on: MIA PaCa-2; test: Cytotoxicity against human MIAPaCa2 cells at 10^-6 M after 72 hrs by MTS assay; type: functional; conditions: MIA PaCa-2, 72 h, read-out: GI
[23] = tested on: A549; test: Cytotoxicity against human A549 cells at 10^-6 M after 72 hrs by MTS assay; type: functional; conditions: A549, 72 h, read-out: GI; how it was run: as §1
[24] = tested on: SK-OV-3; test: Cytotoxicity against human SKOV3 cells at 10^-5 M after 72 hrs by MTS assay; type: functional; conditions: SK-OV-3, 72 h, read-out: GI; how it was run: as §2
[25] = tested on: M14; test: Antitumor activity against human M14 cells after 48 hrs by SRB assay; type: functional; conditions: M14, 48 h
How it was run: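 NCI60 panel in RPMI 1640 with 5% FBS and 2 mM L-glutamine. Cells were plated at 5000–40,000/well by doubling time, held 24 h, then time-zero plates were TCA-fixed. Five concentrations (10-fold or half-log dilutions of DMSO stocks) were applied for 48 h at 37 °C, 5% CO2. Cells were fixed with cold TCA (10% final adherent, 16% suspension) and stained with 0.4% SRB. Bound dye was dissolved in 10 mM Tris and read at 515 nm. GI50, TGI and LC50 were calculated per line.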

[26] = tested on: HCT-116; test: Cytotoxicity against human HCT116 cells at 10^-5 M after 72 hrs by MTS assay; type: functional; conditions: HCT-116, 72 h, read-out: GI; how it was run: as §1
[27] = tested on: SF-268; test: Cytotoxicity against human SF268 cells at 10^-6 M after 72 hrs by MTS assay; type: functional; conditions: SF-268, 72 h, read-out: GI; how it was run: as §2
[28] = Cytotoxicity against human Hs 578T cells assessed as cellular growth at 10 uM after 48 hrs by SRB assay; type: functional
[29] = tested on: OVCAR-8; test: Cytotoxicity against human OVCAR8 cells at 10^-5 M after 72 hrs by MTS assay; type: functional; conditions: OVCAR-8, 72 h, read-out: GI; how it was run: as §2
[30] = tested on: MCF7; test: Cytotoxicity against human MCF7 cells at 10^-5 M after 72 hrs by MTS assay; type: functional; conditions: MCF7, 72 h, read-out: GI
[31] = tested on: A498; test: Cytotoxicity against human A498 cells assessed as cellular growth at 10 uM after 48 hrs by SRB assay; type: functional; how it was run: as §3
[32] = tested on: PC-3; test: Cytotoxicity against human PC3 cells at 10^-5 M after 72 hrs by MTS assay; type: functional; conditions: PC-3, 72 h, read-out: GI; how it was run: as §2
[33] = tested on: PC-3; test: Cytotoxicity against human PC3 cells at 10^-6 M after 72 hrs by MTS assay; type: functional; conditions: PC-3, 72 h, read-out: GI; how it was run: as §2
[34] = tested on: HCT-116; test: Cytotoxicity against human HCT116 cells at 10^-6 M after 72 hrs by MTS assay; type: functional; conditions: HCT-116, 72 h, read-out: GI; how it was run: as §1
[35] = tested on: HT-29; test: Cytotoxicity against human HT-29 cells at 10^-6 M after 72 hrs by MTS assay; type: functional; conditions: HT-29, 72 h, read-out: GI; how it was run: as §1

SMILES: COc1ccc(/C(=C2/O[C@@H]([C@H]3COC(C)(C)O3)[C@H]3OC(C)(C)O[C@@H]23)c2cc(OC)c(OC)c(OC)c2)cc1O
- inhibition of growth at 1 µM [1]: 2%
- inhibition of growth at 10 µM [2]: 63%
- inhibition of growth at 10 µM [3]: 35%
- inhibition of growth at 10 µM [4]: 66%
- inhibition of growth at 10 µM [5]: 79%
- inhibition of growth at 10 µM [6]: 68%
- Activity [7]: 59.6%
- inhibition of growth at 1 µM [8]: 0%
- inhibition of growth at 10 µM [9]: 3%
- Activity [10]: 81.92%
- inhibition of growth at 1 µM [11]: 0%
- inhibition of growth at 1 µM [12]: 0%
- inhibition of growth at 1 µM [13]: 2%
- inhibition of growth at 1 µM [14]: 0%
- inhibition of growth at 10 µM [15]: 82%
- inhibition of growth at 1 µM [16]: 3%
- inhibition of growth at 10 µM [17]: 30%
- Activity [18]: 15.44%
- Activity [19]: 102.13%
- inhibition of growth at 10 µM [20]: 69%
- inhibition of growth at 1 µM [21]: 8%
- inhibition of growth at 1 µM [22]: 0%
- inhibition of growth at 1 µM [23]: 1%
- inhibition of growth at 10 µM [24]: 48%
- GI50 ([25]; read-out: GI50): 2.4 µM
- CC50 ([25]; read-out: LC50 (the source's name)): > 100 µM
- TGI ([25]; read-out: TGI): 5.9 µM
- GI50 ([25]; read-out: pGI50 (converted)): 2.4 µM
- CC50 ([25]; read-out: pLC50 (the source's name) (converted)): > 100 µM
- TGI ([25]; read-out: pTGI (converted)): 5.89 µM
- inhibition of growth at 10 µM [26]: 39%
- inhibition of growth at 1 µM [27]: 7%
- Activity [28]: 22.15%
- inhibition of growth at 10 µM [29]: 17%
- inhibition of growth at 10 µM [30]: 20%
- Activity [31]: 63.35%
- inhibition of growth at 10 µM [32]: 71%
- inhibition of growth at 1 µM [33]: 0%
- inhibition of growth at 1 µM [34]: 0%
- inhibition of growth at 1 µM [35]: 2%
